Results reported in publication PMC10088587 (Archives of Microbiology, 2023).
≈ marks a conversion by molar mass, not a printed value. Structures can show the parent of a compound that is named as a salt.

What was measured:
[1] = Critical micelle concentration; assay type: physicochemical
MDCK cells [2] = assay: Cytotoxicity assay; assay type: cell-based; details: 48 h, MTT; for NCTC (EC50): NCTC was selected as EC50 (HA test)
Summary of the method: (§1)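 MDCK cells seeded at 3×10^4/well in 10% FBS and grown 24 h at 37 °C to semi-confluency. Exposed 48 h to twofold dilutions of test compound (2.5 to 0.001 mg/ml), 4 wells per dilution. MTT for 2–3 h at 37 °C in the dark, formazan dissolved in DMSO, OD read at 540 nm, viability taken as % of untreated control. CC50 read from dose-response curves.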

[3] = test system: influenza A/PR/8/34 (H1N1) virus; assay type: cell-based
[4] = test system: H1N1-induced apoptosis in MDCK cells; assay type: cell-based
MDCK cells [5] = assay type: cell-based
[6] = biological target: virus surface HA glycoprotein (Influenza A virus, UniProt P03452); assay: Hemagglutination inhibition assay; assay type: biochemical; details: twofold dilutions from CC50, 4 HA unit of virus, 1% cRBC
virus surface HA glycoprotein, sequence (P03452 18-342 limits assumed): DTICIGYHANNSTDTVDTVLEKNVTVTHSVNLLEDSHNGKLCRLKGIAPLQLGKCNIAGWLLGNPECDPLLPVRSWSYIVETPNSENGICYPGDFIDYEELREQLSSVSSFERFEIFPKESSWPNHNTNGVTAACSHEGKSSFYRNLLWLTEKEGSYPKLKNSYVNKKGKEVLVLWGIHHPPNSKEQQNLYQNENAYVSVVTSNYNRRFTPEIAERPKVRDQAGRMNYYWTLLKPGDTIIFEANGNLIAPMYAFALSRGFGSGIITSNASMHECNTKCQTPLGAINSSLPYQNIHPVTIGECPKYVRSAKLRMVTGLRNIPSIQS
virus surface HA glycoprotein, sequence (P03452 344-565 limits assumed): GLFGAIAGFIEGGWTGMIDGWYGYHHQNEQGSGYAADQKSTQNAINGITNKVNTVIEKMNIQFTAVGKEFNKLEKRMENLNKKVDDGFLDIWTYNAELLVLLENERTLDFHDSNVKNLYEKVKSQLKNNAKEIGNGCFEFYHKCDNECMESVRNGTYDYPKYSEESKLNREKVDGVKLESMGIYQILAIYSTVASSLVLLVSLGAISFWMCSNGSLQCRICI

Cytotoxicity assay = assay type: cell-based; details: dog, MDCK cells
Summary of the method: as §1

Row | Structure (SMILES) | CMC (critical micelle concentration) [1] | CC50 (MDCK cells [2]) | NCTC (EC50) (MDCK cells [2]) | Apoptosis evaluation (%), Q4 healthy cells [4] | Log HA decrement (mean ± SD), Co-pen [3] | further results
1 | CCCCCCCCCCCC[N+](C)(C)CCOCC[N+](C)(C)CCCCCCCCCCCC.[Br-].[Br-] [GSD, 3-oxa-1,5-pentane-bis(N,N-dimethyl-N-dodecylammonium bromide)] | 1.047 | 4.9 ± 0.1 µg/mL | 1.7 ± 0.6 µg/mL | – | – | Log HA decrement (mean ± SD), Post-pen [3]: 5.5 logs; Apoptosis evaluation (%), Q2 late apoptosis [4]: 46.70%
2 | CCCCCCCCCCCCCCCC[N+](C)(C)CCCCCCCCCCCC[N+](C)(C)CCCCCCCCCCCCCCCC.[Br-].[Br-] [GSG, Dodecamethylene-1,12-bis(N,N-dimethyl-N-hexadecylammonium bromide)] | 0.022 | 11.9 ± 0.0 µg/mL | 1.7 ± 1.3 µg/mL | 70.10% | – | –
3 | CCCCCCCCCCCCCCCC[N+](C)(C)CCCCCC[N+](C)(C)CCCCCCCCCCCCCCCC.[Br-].[Br-] [GSA, Hexamethylene-1,6-bis(N,N-dimethyl-N-hexadecylammonium bromide)] | 0.034 | 7.7 ± 0.0 µg/mL | 2.6 ± 1.7 µg/mL | 54.85% | 6.5 logs | –
4 | CCCCCCCCCCCCCCCC[N+](C)(C)Cc1ccc(C[N+](C)(C)CCCCCCCCCCCCCCCC)cc1.[Br-].[Br-] [GSH, 1,4-phenylene-bis(methylene)bis (N,N-dimethyl-N-hexadecylammonium bromide)] | 0.48 | 522.2 ± 0.0 µg/mL | 36.7 ± 28.6 µg/mL | 68.05% | – | –
5 | CCCCCCCCCCCCCCCCCC[N+](C)(C)Cc1ccc(C[N+](C)(C)CCCCCCCCCCCCCCCCCC)cc1.[Br-].[Br-] [GSK, 1,4-phenylene-bis(methylene) bis (N,N-dimethyl-N-octadecylammonium bromide)] | 0.29 | 1229.2 ± 0.0 µg/mL | 307.3 ± 0.0 µg/mL | – | – | –
6 | CCCCCCCCCCCC[N+](C)(C)CCCCCCCCCC[N+](C)(C)CCCCCCCCCCCC.[Br-].[Br-] [GSC, Decamethylene-1,10-bis(N,N-dimethyl-N-dodecylammonium bromide)] | 0.63 | 4.0 ± 0.0 µg/mL | 1.2 ± 0.6 µg/mL | 37.50% | 6.5 logs | Log HA decrement (mean ± SD), Pre-pen [3]: 4.5 logs; Apoptosis evaluation (%), Q4 healthy cells (MDCK cells [5]): 37.500 ± 9.900%
7 | CCCCCCCCCCCCCCCC[N+](C)(C)CCCCCCCCCC[N+](C)(C)CCCCCCCCCCCCCCCC.[Br-].[Br-] [GSF, Decamethylene-1,10-bis(N,N-dimethyl-N-hexadecylammonium bromide)] | 0.032 | 8.8 ± 0.0 µg/mL | 1.7 ± 0.5 µg/mL | 70.50% | – | Apoptosis evaluation (%), Q4 healthy cells (MDCK cells [5]): 82.950 ± 8.132%
8 | CCC(CC)O[C@@H]1C=C(C(=O)O)C[C@H](N)[C@H]1NC(C)=O [Ose, oseltamivir carboxylate, reference compound] | – | 788.5 ± 6.0 µg/mL (≈ 2770 µM) | 394.2 ± 0.0 µg/mL | – | 8 logs | Log HA decrement (mean ± SD), Post-pen [3]: 8 logs; Log HA decrement (mean ± SD), Pre-pen [3]: 8 logs; Dilution to give HI + [6]: 1st
9 | CCCCCCCCCCCCCCCCCC[N+](C)(C)CCCCCCCCCCCC[N+](C)(C)CCCCCCCCCCCCCCCCCC.[Br-].[Br-] [GSJ, Dodecamethylene-1, 12-bis (N, N-dimethyl-N-octadecylammonium bromide)] | 0.0331 | 48.6 ± 0.0 µg/mL | 0.6 ± 0.2 µg/mL | 68.75% | – | –
10 | CCCCCCCCCCCC[N+](C)(C)CCCNCCC[N+](C)(C)CCCCCCCCCCCC.[Br-].[Br-] [GSB, 4-aza-1,7-heptane-bis(N,N-dimethyl-N-dodecylammonium bromide)] | 1.047 | 1.9 ± 0.1 µg/mL | 0.7 ± 0.3 µg/mL | – | – | Apoptosis evaluation (%), Q2 late apoptosis [4]: 49.50%
11 | CCCCCCCCCCCCCCCCCC[N+](C)(C)CCCCCCCCCC[N+](C)(C)CCCCCCCCCCCCCCCCCC.[Br-].[Br-] [GSI, Decamethylene-1,10-bis(N,N-dimethyl-N-octadecylammonium bromide)] | 0.0213 | 16.4 ± 0.0 µg/mL | 2.6 ± 1.5 µg/mL | 77.90% | – | Apoptosis evaluation (%), Q4 healthy cells (MDCK cells [5]): 84.850 ± 1.202%
12 | CCCCCCCCCCCC[N+](C)(C)CCCCCC[N+](C)(C)CCCCCCCCCCCC.[Br-].[Br-] [GSE, Hexamethylene-1,6-bis (N,N-dimethyl-N-dodecylammonium bromide)] | 0.98 | 3.4 ± 0.0 µg/mL | 0.9 ± 0.5 µg/mL | – | – | Apoptosis evaluation (%), Q3 early apoptosis [4]: 54.10%
13 | NC12CC3CC(CC(C3)C1)C2 [Ama, amantadine hydrochloride, reference compound] | – | – | – | – | 7 logs | CC50 at 48 h (Cytotoxicity assay): 197 ± 1.5 µg/mL; EC50 at 48 h (Cytotoxicity assay): 98.5 µg/mL
